Assay results from ChEMBL document CHEMBL1687827, “Profiling the Aspergillus fumigatus proteome in response to caspofungin” (2011).
Calls of active or inactive are those of the source. The rule behind the calls is not given here.

What was measured:
Aspergillus fumigatus [1] = assay: Induction of change in BYS1 domain protein, putative protein level in iTRAQ-118 labelled cell wall fraction of drug-susceptible Aspergillus fumigatus KU80 delta-akuB at 0.12 ug/ml after 24 hrs in YPD medium by MS (MS/MS) analysis relative to control; assay type: functional
Summary of the method: (§1)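 Conidia at 1 × 10⁵/ml grown shaking at 37°C in YPD with or without 0.12 μg/ml caspofungin; mycelia filtered at 24 or 48 h. Secreted fraction taken from the filtrate; cell wall/plasma membrane pellet recovered after French-press lysis and a 5,000 × g spin. Proteins trypsin-digested and iTRAQ-labelled, drug vs no-drug channels at each time, then 2D LC-MS/MS. Protein ratio is the median of ratios from uniquely assigned peptides after median normalization.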

Aspergillus fumigatus [2] = assay: Induction of change in ribosomal protein L29/heparin/heparan sulfate interacting gene expression in drug-susceptible Aspergillus fumigatus KU80 delta-akuB at 0.12 ug/ml after 24 hrs in YPD medium by microarray analysis relative to control; assay type: functional
Summary of the method: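 Mycelia grown from 1 × 10⁵ conidia/ml in YPD at 37°C, 225 rpm, with or without 0.12 μg/ml caspofungin. Total RNA extracted, DNase-treated; 2 μg labelled per TIGR SOP M007 for whole-genome array hybridization. Three independent experiments with dye flip (6 replicates); >2-fold change deemed significant.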

Aspergillus fumigatus [3] = assay: Induction of change in ribosomal protein L26 protein level in iTRAQ-116 labelled secreted fraction of drug-resistant Aspergillus fumigatus EMFR-S678P at 0.12 ug/ml after 48 hrs in YPD medium by MS (MS/MS) analysis relative to control; assay type: functional, organism-based
Summary of the method: (§2)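 Conidia at 1 × 10⁵/ml were grown at 37°C, shaking at 225 rpm, in YPD with or without 0.12 μg/ml caspofungin for 24 or 48 h. The culture filtrate was kept as the secreted fraction. Mycelia were lysed by French press in HEPES/glycerol/EDTA/PMSF/DTT buffer, and the 5,000 × g pellet was washed to give CW/PM. Proteins were reduced, alkylated and trypsin-digested at 37°C overnight, then iTRAQ-labelled and run by 2D LC-MS/MS. Ratios are the median of unique-peptide ratios, median-normalized, versus the no-drug control.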

Aspergillus fumigatus [4] = assay: Induction of change in 14-alpha sterol demethylase Cyp51A protein level in iTRAQ-118 labelled cell wall fraction of drug-resistant Aspergillus fumigatus EMFR-S678P at 0.12 ug/ml after 48 hrs in YPD medium by MS (MS/MS) analysis relative to control; assay type: functional; summary of the method: as §2
Aspergillus fumigatus [5] = assay: Induction of change in aconitate hydratase, mitochondrial protein level in iTRAQ-116 labelled secreted fraction of drug-susceptible Aspergillus fumigatus KU80 delta-akuB at 0.12 ug/ml after 48 hrs in YPD medium by MS (MS/MS) analysis relative to control; assay type: functional; summary of the method: as §1
Aspergillus fumigatus [6] = assay: Induction of change in citrate synthase, eukaryotic protein level in iTRAQ-116 labelled cell wall fraction of drug-susceptible Aspergillus fumigatus KU80 delta-akuB at 0.12 ug/ml after 48 hrs in YPD medium by MS (MS/MS) analysis relative to control; assay type: functional; summary of the method: as §1
Aspergillus fumigatus [7] = assay: Antifungal activity against drug-susceptible Aspergillus fumigatus KU80 delta-akuB assessed as change in hyphal morphology by YPD medium; assay type: functional; details: read-out: MEC
Summary of the method: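 Broth microdilution per CLSI M38-A2, in triplicate, in YPD broth (2% yeast extract, 4% peptone, 4% dextrose); minimum effective concentration read as the lowest drug concentration giving a significant change in hyphal morphology visible by eye. Caspofungin dissolved in sterile water.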

Aspergillus fumigatus [8] = assay: Induction of change in outer mitochondrial membrane protein porin protein level in iTRAQ-116 labelled secreted fraction of drug-susceptible Aspergillus fumigatus KU80 delta-akuB at 0.12 ug/ml after 48 hrs in YPD medium by MS (MS/MS) analysis relative to control; assay type: functional
Summary of the method: (§3)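 Conidia (1 × 10⁵/ml) grown in YPD, 37°C, 225 rpm, ± 0.12 μg/ml caspofungin; filtrate taken as secreted fraction, French-press lysate 5,000 × g pellet as cell wall/plasma membrane. Trypsin digests 8-plex iTRAQ-labelled (drug-free channels as references), pooled, 2D-chromatography, MS/MS. Median-normalized; protein ratio = median of unique-peptide ratios, log2 normalized.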

Aspergillus fumigatus [9] = assay: Induction of change in aldehyde dehydrogenase, putative protein level in iTRAQ114 labelled secreted fraction of drug-resistant Aspergillus fumigatus EMFR-S678P at 0.12 ug/ml after 24 hrs in YPD medium by MS (MS/MS) analysis relative to control; assay type: functional; summary of the method: as §2
Aspergillus fumigatus [10] = assay: Induction of change in Plasma membrane H-ATPase Pma1 protein level in iTRAQ114 labelled cell wall fraction of drug-resistant Aspergillus fumigatus EMFR-S678P at 0.12 ug/ml after 24 hrs in YPD medium by MS (MS/MS) analysis relative to control; assay type: functional; summary of the method: as §2
Aspergillus fumigatus [11] = assay: Induction of change in thioredoxin TrxA protein level in iTRAQ-118 labelled cell wall fraction of drug-susceptible Aspergillus fumigatus KU80 delta-akuB at 0.12 ug/ml after 24 hrs in YPD medium by MS (MS/MS) analysis relative to control; assay type: functional; summary of the method: as §3
Aspergillus fumigatus [12] = assay: Induction of change in thioredoxin TrxA protein level in iTRAQ-118 labelled cell wall fraction of drug-resistant Aspergillus fumigatus EMFR-S678P at 0.12 ug/ml after 24 hrs in YPD medium by MS (MS/MS) analysis relative to control; assay type: functional, organism-based; summary of the method: as §2
Aspergillus fumigatus [13] = assay: Induction of change in PT repeat family protein level in iTRAQ114 labelled secreted fraction of drug-susceptible Aspergillus fumigatus KU80 delta-akuB at 0.12 ug/ml after 24 hrs in YPD medium by MS (MS/MS) analysis relative to control; assay type: functional; summary of the method: as §1
Aspergillus fumigatus [14] = assay: Induction of change in transcriptional repressor TupA/RocA, putative protein level in iTRAQ-118 labelled cell wall fraction of drug-susceptible Aspergillus fumigatus KU80 delta-akuB at 0.12 ug/ml after 24 hrs in YPD medium by MS (MS/MS) analysis relative to control; assay type: functional; summary of the method: as §3
Aspergillus fumigatus [15] = assay: Induction of change in Ribosomal L28e protein family protein level in iTRAQ114 labelled secreted fraction of drug-susceptible Aspergillus fumigatus KU80 delta-akuB at 0.12 ug/ml after 24 hrs in YPD medium by MS (MS/MS) analysis relative to control; assay type: functional; summary of the method: as §1
Aspergillus fumigatus [16] = assay: Induction of change in Mn superoxide dismutase MnSOD protein level in iTRAQ114 labelled cell wall fraction of drug-susceptible Aspergillus fumigatus KU80 delta-akuB at 0.12 ug/ml after 24 hrs in YPD medium by MS (MS/MS) analysis relative to control; assay type: functional; summary of the method: as §1
Aspergillus fumigatus [17] = assay: Induction of change in 60S ribosomal protein L12, putative gene expression in drug-susceptible Aspergillus fumigatus KU80 delta-akuB at 0.12 ug/ml after 24 hrs in YPD medium by microarray analysis relative to control; assay type: functional
Summary of the method: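 Mycelia grown in YPD ± 0.12 μg/ml caspofungin (1 × 10⁵ conidia/ml, 37°C, shaking) and harvested at 24 or 48 h. Total RNA extracted, DNase-treated and quality-checked; 2 μg labelled per TIGR SOP M007 and hybridized to whole-genome arrays. Three independent experiments with dye flip (6 replicates); drug vs untreated fold change.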

## CC[C@H](C)C[C@H](C)CCCCCCCCC(=O)N[C@H]1C[C@@H](O)[C@@H](NCCN)NC(=O)[C@@H]2[C@@H](O)CCN2C(=O)[C@H]([C@H](O)CCN)NC(=O)[C@H]([C@H](O)[C@@H](O)c2ccc(O)cc2)NC(=O)[C@@H]2C[C@@H](O)CN2C(=O)[C@H]([C@@H](C)O)NC1=O [CASPOFUNGIN]
Aspergillus fumigatus [1]
  fold change (FC): -2.3
Aspergillus fumigatus [2]
  fold change (FC): 6.5
Aspergillus fumigatus [3]
  Activity: inactive
Aspergillus fumigatus [4]
  fold change (FC): 1.07
Aspergillus fumigatus [5]
  fold change (FC): 1.2
Aspergillus fumigatus [6]
  fold change (FC): -1.2
Aspergillus fumigatus [7]
  minimal effective concentration: 0.19 µg/mL
Aspergillus fumigatus [8]
  fold change (FC): -1.2
Aspergillus fumigatus [9]
  fold change (FC): 1.62
Aspergillus fumigatus [10]
  fold change (FC): -1.15
Aspergillus fumigatus [11]
  fold change (FC): -3.2
Aspergillus fumigatus [12]
  Activity: inactive
Aspergillus fumigatus [13]
  fold change (FC): -3.5
Aspergillus fumigatus [14]
  fold change (FC): -2.1
Aspergillus fumigatus [15]
  fold change (FC): -1.6
Aspergillus fumigatus [16]
  fold change (FC): -1.2
Aspergillus fumigatus [17]
  fold change (FC): 7.2
